Consider eleven compounds from ChEMBL document CHEMBL1145048, “Functionalized glycomers as growth inhibitors and inducers of apoptosis in human glioblastoma cells” (J Med Chem, 2003).

The nature of test [1]: Efficacy index was evaluated as ratio of apoptosis index to MTT reduction for human glioblastoma LN18 cells at 0 uM concentration. The class given is functional, cell-based. The procedure, abridged: (§1)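 Cells grown 24 h with FCS, then deprived of FCS for 10 h, then exposed to glycomers for 12 h. In adherent cells, MTT reduction (540 nm), [3H]-thymidine incorporation (cpm) and nucleosome-fragment apoptosis index (treated vs control) were measured. Efficacy index = ratio of thymidine incorporation or apoptosis index to MTT reduction.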

Test [2] is described as follows: Efficacy index was evaluated as ratio of apoptosis index to MTT reduction for human glioblastoma LN18 cells at 11.3 uM concentration. The class given is functional, cell-based. The procedure, abridged:
as §1

Test [3] is described as follows: Apoptosis index was determined against human glioblastoma LN18 cells at 16 uM after total exposure of 10 hours. The class given is functional. The procedure, abridged: (§2)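 Cells seeded to half confluence in DMEM-10% FCS for 24 h, then held 24 h without FCS before glycomer addition in serum-free medium. At the end of the incubation, histone-associated DNA fragments (mono- and oligonucleosomes) in still-adherent cells were measured by photometric ELISA (absorbance 405 nm). Apoptosis index = absorbance of treated / untreated wells, untreated set at 1.00. Done in triplicate.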

Test [4] can be described thus: Efficacy index was evaluated as ratio of apoptosis index to MTT reduction for human glioblastoma LN18 cells at 22.5 uM concentration. The class given is functional, cell-based. The procedure, abridged: as §1
Test [5] in a line: Efficacy index was evaluated as ratio of apoptosis index to MTT reduction for human glioblastoma LN18 cells at 4.5 uM concentration. The class given is functional, cell-based. The procedure, abridged: as §1
Test [6] in a line: Efficacy index was evaluated as ratio of inhibition of DNA synthesis (3HT incorporation) to inhibition of growth(MTT) for human glioblastoma LN18 cells at 0 uM concentration. The class given is functional, cell-based. The procedure, abridged: as §1
A short description of test [7]: Efficacy index was evaluated as ratio of inhibition of DNA synthesis (3HT incorporation) to inhibition of growth(MTT) for human glioblastoma LN18 cells at 11.3 uM concentration. The class given is functional, cell-based. The procedure, abridged: as §1
Test [8] in a line: Efficacy index was evaluated as ratio of inhibition of DNA synthesis (3HT incorporation) to inhibition of growth(MTT) for human glioblastoma LN18 cells at 22.5 uM concentration. The class given is functional, cell-based. The procedure, abridged:
as §1

Test [9] can be described thus: Efficacy index was evaluated as ratio of inhibition of DNA synthesis (3HT incorporation) to inhibition of growth(MTT) for human glioblastoma LN18 cells at 4.5 uM concentration. The class given is functional, cell-based. The procedure, abridged: as §1
Test [10] is described as follows: Glycomer activity determined as growth inhibition of human glioblastoma LN18 cells. The class given is functional, cell-based. The procedure, abridged: (§3)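 Cells grown 24 h with FCS, then 24 h without FCS, then exposed to glycomers at increasing concentrations in serum-free medium for 24 h. MTT at 0.2 mg/mL was added for the last 2 h, formazan was dissolved in 0.1 N HCl/2-propanol and read at 540 nm. Growth inhibition = treated/control MTT reduction. IC50 is the concentration giving 50% inhibition from dose–response curves. Triplicate, mean ± SD.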

The nature of test [11]: Efficacy index was evaluated as ratio of apoptosis index to MTT reduction for human glioblastoma LNZ308 cells at 0 uM concentration. The class given is functional, cell-based. The procedure, abridged:
as §1

Test [12] is described as follows: Efficacy index was evaluated as ratio of apoptosis index to MTT reduction for human glioblastoma LNZ308 cells at 11.3 uM concentration. The class given is functional, cell-based. The procedure, abridged: as §1
Test [13] can be described thus: Efficacy index was evaluated as ratio of apoptosis index to MTT reduction for human glioblastoma LNZ308 cells at 22.5 uM concentration. The class given is functional, cell-based. The procedure, abridged:
as §1

The nature of test [14]: Efficacy index was evaluated as ratio of apoptosis index to MTT reduction for human glioblastoma LNZ308 cells at 4.5 uM concentration. The class given is functional, cell-based. The procedure, abridged:
as §1

A short description of test [15]: Apoptosis index was determined against human glioblastoma LNZ308 cells at 16 uM and total exposure time of 10 hours. The class given is functional. The procedure, abridged:
as §2

Test [16] in a line: Efficacy index was evaluated as ratio of inhibition of DNA synthesis (3HT incorporation) to inhibition of growth(MTT) for human glioblastoma LNZ308 cells at 0 uM concentration. The class given is functional, cell-based. The procedure, abridged: as §1
A short description of test [17]: Efficacy index was evaluated as ratio of inhibition of DNA synthesis (3HT incorporation) to inhibition of growth(MTT) for human glioblastoma LNZ308 cells at 11.3 uM concentration. The class given is functional, cell-based. The procedure, abridged: as §1
Test [18] can be described thus: Efficacy index was evaluated as ratio of inhibition of DNA synthesis (3HT incorporation) to inhibition of growth(MTT) for human glioblastoma LNZ308 cells at 22.5 uM concentration. The class given is functional, cell-based. The procedure, abridged: as §1
Test [19] is described as follows: Efficacy index was evaluated as ratio of inhibition of DNA synthesis (3HT incorporation) to inhibition of growth(MTT) for human glioblastoma LNZ308 cells at 4.5 uM concentration. The class given is functional, cell-based. The procedure, abridged: as §1
The nature of test [20]: Glycomer activity determined as growth inhibition of human glioblastoma LNZ308 cells. The class given is functional, cell-based. The procedure, abridged: as §3
The nature of test [21]: Apoptosis index was determined against human glioblastoma LN18 cells at concentration of 25 uM after total exposure time of 24 hours. The class given is functional, cell-based. The procedure, abridged:
as §2

The nature of test [22]: Apoptosis index was determined against human glioblastoma LNZ308 cells at concentration of 25 uM after otal exposure time of 24 hours. The class given is functional, cell-based. The procedure, abridged: as §2
Test [23] is described as follows: Apoptosis index was determined against human glioblastoma LN18 cells at concentration of 11 uM after total exposure time of 15 hours. The class given is functional, cell-based. The procedure, abridged:
as §2

Test [24] is described as follows: Apoptosis index was determined against human glioblastoma LNZ308 cells at concentration of 11 uM after total exposure time of 15 hours. The class given is functional, cell-based. The procedure, abridged:
as §2

Test [25] can be described thus: Apoptosis index was determined against human glioblastoma LNZ308 cells at concentration of 25 uM after total exposure time of 24 hours. The class given is functional, cell-based. The procedure, abridged: as §2
Test [26] can be described thus: Apoptosis index was determined against human glioblastoma LN18 cells at 25 uM after total exposure time of 24 hours. The class given is functional. The procedure, abridged: as §2
Test [27] in a line: Apoptosis index was determined against human glioblastoma LNZ308 cells at 25 uM after total exposure time of 24 hours. The class given is functional. The procedure, abridged: as §2

As for `C=CCO[C@H]1[C@H](O)[C@H](COS(=O)(=O)c2cccc(C(F)(F)F)c2)O[C@@H](Oc2ccc(I)cc2)[C@H]1OC(=O)CC`, the Efficacy index is 0.93 in test [1]; 3.51 in test [2]; 9.6 in test [4]; 1.19 in test [5]; 16.2 in test [6]; 0.23 in test [7]. Further, the Efficacy index in test [8] is 0.3; in test [9] it was 4.87; in [11] it was 0.95; in [12] it was 2.03; in [13], 5.09; in test [14] it was 0.99. Further, the Efficacy index in test [16] was 9.79; in test [17], 1.23; in test [18], 0.24; in [19], 5. Also, the Apoptosis index was 3.82 in test [3] and 8.97 in [15]. Moreover, the IC50 in [10] (Homo sapiens, LN-18) was determined as 7 µM; in test [20] (Homo sapiens, LNZ308) it was 11.5 µM.

Take `C=CCO[C@@H]1[C@H](O)[C@H](Oc2ccc(Br)cc2)O[C@@H](COCc2ccccc2)[C@H]1O`: the Apoptosis index in test [21] was found to be 1.19. The IC50 in [10] (Homo sapiens, LN-18) was above 50 µM; in test [20] (Homo sapiens, LNZ308) it was above 50 µM.

Turning to `C=CCO[C@H]1[C@H](O)[C@H](COS(=O)(=O)c2cccc(C(F)(F)F)c2)O[C@@H](Oc2ccc(I)cc2)[C@H]1OC(=O)CCC` (stereo in doubt; 8c), the Apoptosis index was 0.44 in [21] and 0.41 in [22].

Take `C=CCOC1C(O)C(CNS(=O)(=O)c2cccc(C(F)(F)F)c2)OC(Oc2ccc(I)cc2)C1OC(=O)CC` (configuration not stated): the Apoptosis index was found to be 0.98 in test [23] and 1.45 in test [24]. Also, the Efficacy index in [1] worked out at 0.93; in [2] it was 1.63; in [4], 8.43; in test [5], 0.88; in test [6], 16.2; in test [7], 0.07. In addition, the Efficacy index stood at 0.47 in test [8]; 3.11 in [9]; 0.95 in test [11]; 1.81 in [12]; 6.18 in test [13]; 0.72 in test [14]. Moreover, the figures for the Efficacy index in test [17] and in [18] were 0.64 and 0.35, respectively.

`CCCO[C@@H]1[C@H](O)[C@H](Oc2ccccc2)O[C@@H](COCc2ccccc2)[C@H]1O` had an Apoptosis index in test [21] of 1.29. Further, the IC50 in test [10] (Homo sapiens, LN-18) was above 50 µM; in test [20] (Homo sapiens, LNZ308) it was above 50 µM.

Consider `C=CCO[C@H]1[C@H](O)[C@H](COCc2ccccc2)O[C@@H](Oc2ccc(I)cc2)[C@H]1OC(=O)CCC`, for which the Apoptosis index stood at 1.6 in [21] and 2.27 in test [25]. Also, the IC50 in [10] (Homo sapiens, LN-18) worked out at 7.5 µM; in test [20] (Homo sapiens, LNZ308), 11.5 µM.

Take `CCCO[C@H]1[C@H](O)[C@H](COCc2ccccc2)O[C@@H](Oc2ccc(OC)cc2)[C@H]1OC(C)=O`: the half-inhibitory concentration (IC50) was above 50 µM in test [10] (Homo sapiens, LN-18) and above 50 µM in test [20] (Homo sapiens, LNZ308).

Consider `C=CCO[C@H]1[C@H](O)[C@H](COS(=O)(=O)c2cccc(C(F)(F)F)c2)O[C@@H](Oc2ccc(I)cc2)[C@H]1OC(=O)C(C)C`, for which the Apoptosis index in [26] came out at 1.1; in [27] it was 1.09. Further, the IC50 came out at 12.5 µM in [10] (Homo sapiens, LN-18) and 8.5 µM in test [20] (Homo sapiens, LNZ308).

As to `C=CCO[C@H]1[C@H](O)[C@H](COCc2ccccc2)O[C@@H](Oc2ccc(I)cc2)[C@H]1OC(=O)CC`, the results for the Apoptosis index in [23] and in test [24] were 3.67 and 0.91, respectively. Besides, the Efficacy index in [1] was determined as 0.93; in test [2], 4.85; in test [4], 8.3; in test [5], 1.92; in [6], 16.2; in test [7], 0.09. Also, the Efficacy index came out at 0.58 in [8]; 6.23 in [9]; 0.95 in [11]; 0.7 in [12]; 2.32 in test [13]; 0.62 in test [14]. Further, the Efficacy index in [16] stood at 9.79; in test [17], 2.04; in test [18] it was 0.34. Further, the IC50 worked out at 11.5 µM in test [10] (Homo sapiens, LN-18) and 17.5 µM in test [20] (Homo sapiens, LNZ308).

On to `C=CCO[C@H]1[C@H](O)[C@H](COS(=O)(=O)c2cccc(C(F)(F)F)c2)O[C@H](Oc2ccc(I)cc2)[C@@H]1OC(=O)CCC`, for which the IC50 in test [10] (Homo sapiens, LN-18) was found to be 25 µM; in test [20] (Homo sapiens, LNZ308) it was 42 µM.

Take `C=CCOC1C(O)C(CNS(=O)(=O)c2cccc(C(F)(F)F)c2)OC(Oc2ccc(I)cc2)C1OC(=O)CCC` (stereo in doubt; 17a): the results for the IC50 in test [10] (ln18) and in [20] (lnz308) were 25 µM and 26 µM, respectively.
